Results pooled from the literature.
Protocols differ between the studies behind these lines.
Target: Dual specificity protein kinase CLK2 (CLK2, Homo sapiens, UniProt P49760)

| SMILES | read-out | action | method | tested at | measurement | value |
| --- | --- | --- | --- | --- | --- | --- |
| Cc1ccc(NC(=O)c2ccnc(C(F)(F)F)c2)cc1-c1cc(OCCO)nc(N2CCOCC2)c1 | binding | – | – | 1 µM | remaining binding | 100% |
| C1=C/COCc2cc(ccc2OCCN2CCCC2)Nc2nccc(n2)-c2cccc(c2)COC/1 | binding | – | – | 0.1 µM | remaining binding | 47% |
| C=CC(=O)N1CCC[C@@H](n2nc(-c3ccc(Oc4ccccc4)cc3)c3c(N)ncnc32)C1 | enzyme activity | inhibitor | – | 1 µM | inhibition | 2% |
| C#Cc1cc(-c2cc(Nc3nc(N[C@@H](C)c4ccc(F)cn4)ncc3Cl)n[nH]2)ccc1C=O | enzyme activity | inhibitor | – | 0.2 µM | inhibition | 47.4% |
| CCCCC(=O)Nc1ccc(-c2ccc3ncn(CCC)c(=O)c3c2)cn1 | binding | – | competition with immobilised ligand | 0.5 µM | remaining binding | 100% |
| CO[C@@H]1[C@H](N(C)C(=O)c2ccccc2)C[C@H]2O[C@]1(C)n1c3ccccc3c3c4c(c5c6ccccc6n2c5c31)C(=O)NC4 | enzyme activity | inhibitor | – | 1 µM | inhibition | 54% |
| CC(C)S(=O)(=O)c1ccc2nccc(Nc3ccc4sc(C5CCCC5)nc4c3)c2c1 | enzyme activity | inhibitor | – | 1 µM | activity vs control | 105% |
| Cc1cc(O)c(-c2ccc([C@@H](C)CN(C)C)cc2)c2c1[nH]c(=O)c1sccc12 | enzyme activity | inhibitor | – | 0.1 µM | inhibition | 8.32% |
| C[C@H]1CC[C@H](n2c3cnccc3c3cnc(Nc4ccc5c(n4)CCN(C(=O)CO)C5)nc32)CC1 | cell-free assay | – | – | 1 µM | remaining signal | 1% |
